Source: ChEMBL document CHEMBL1152882, “Optimization of novel di-substituted cyclohexylbenzamide derivatives as potent 11 beta-HSD1 inhibitors” (Bioorg Med Chem Lett, 2009)

Legend:
[1] = Metabolic stability in rat liver microsomes assessed as compound turnover after 30 mins; type: ADME, Microsome; details: read-out: Activity
HeLa = test: Cytotoxicity against human HeLa cells after 72 hrs by alamar blue assay
[2] = biological target: T1, Nuclear receptor subfamily 1 group I member 2 (Homo sapiens, UniProt O75469); test: Activation of human PXR expressed in human HepG2 cells at 2 uM by luciferase reporter gene assay relative to rifampin; type: cell-based; details: hepg2, 2 µM
T1 sequence (O75469 whole entry): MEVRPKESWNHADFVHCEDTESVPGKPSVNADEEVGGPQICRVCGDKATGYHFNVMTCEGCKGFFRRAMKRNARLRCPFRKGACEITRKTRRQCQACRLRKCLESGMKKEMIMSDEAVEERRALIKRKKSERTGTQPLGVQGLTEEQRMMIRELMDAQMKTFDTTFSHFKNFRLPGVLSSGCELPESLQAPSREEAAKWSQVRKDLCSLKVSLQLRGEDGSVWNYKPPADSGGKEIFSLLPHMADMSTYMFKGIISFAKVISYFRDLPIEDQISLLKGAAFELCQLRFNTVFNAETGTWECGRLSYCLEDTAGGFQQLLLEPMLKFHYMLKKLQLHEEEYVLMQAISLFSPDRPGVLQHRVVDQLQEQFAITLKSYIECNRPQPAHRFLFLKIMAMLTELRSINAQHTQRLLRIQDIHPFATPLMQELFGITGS
Procedure, shortened: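 Transactivation was measured in HepG2 cells transfected with a luciferase reporter construct driven by human PXR cDNA. Luciferase activity was read by chemiluminescence and expressed as percent of the rifampin control.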

[3] = Metabolic stability in human liver microsomes assessed as compound turnover after 30 mins; type: ADME, Microsome; details: read-out: Activity
[4] = biological target: 11-beta-hydroxysteroid dehydrogenase 1 (Homo sapiens, UniProt P28845); test: Inhibition of FLAG-tagged full length human 11beta-HSD1 expressed in baculovirus-infected Trichoplusia ni Hi5 cells assessed as reduction of [3H]cortisone to [3H]cortisol by scintillation proximity assay in presence of NADPH; type: cell-based, BTI-TN-5B1-4
[5] = Clearance in cynomolgus monkey at 0.5 mg/kg, iv and 2 mg/kg, po; details: in vivo
[6] = AUC in cynomolgus monkey at 2 mg/kg, po; type: ADME, organism-based, Macaca fascicularis; design: dose 2 mg/kg, route oral; details: plasma
Procedure, shortened: (§1)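 Single-dose PK: intravenous dose 0.5 or 0.7 mg/kg (footnotes a, b), oral dose 2.0 mg/kg. Reported parameters are iv clearance (L/h/kg), Vdss (L/kg), oral AUC and % oral bioavailability.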

[7] = Bioavailability in rat at 0.7 mg/kg, iv and 2 mg/kg, po; type: ADME, organism-based; details: in vivo; procedure, shortened: as §1
[8] = Clearance in rat at 0.7 mg/kg, iv and 2 mg/kg, po; type: ADME, organism-based; details: in vivo; procedure, shortened: as §1
[9] = Bioavailability in cynomolgus monkey at 0.5 mg/kg, iv and 2 mg/kg, po; details: in vivo
[10] = AUC in rat at 2 mg/kg, po; type: ADME, organism-based; design: dose 2 mg/kg, route oral; details: plasma; procedure, shortened: as §1
[11] = Volume of distribution at steady state in cynomolgus monkey at 0.5 mg/kg, iv and 2 mg/kg, po; details: in vivo, read-out: Vdss
[12] = Volume of distribution at steady state in rat at 0.7 mg/kg, iv and 2 mg/kg, po; type: ADME, organism-based; details: in vivo, read-out: Vdss; procedure, shortened: as §1
[13] = Bioavailability in cynomolgus monkey at 0.5 mg/kg, iv and 2 mg/kg, po; type: ADME, organism-based, Macaca fascicularis; details: in vivo; procedure, shortened: as §1
[14] = Clearance in cynomolgus monkey at 0.5 mg/kg, iv and 2 mg/kg, po; type: ADME, organism-based, Macaca fascicularis; details: in vivo; procedure, shortened: as §1
[15] = Bioavailability in rat at 0.5 mg/kg, iv and 2 mg/kg, po; type: ADME, organism-based; details: in vivo; procedure, shortened: as §1
[16] = Volume of distribution at steady state in rat at 0.5 mg/kg, iv and 2 mg/kg, po; type: ADME, organism-based; details: in vivo, read-out: Vdss; procedure, shortened: as §1
Rattus norvegicus = test: Inhibition of 11beta-HSD1 in epididymal fat tissue of po dosed Sprague-Dawley rat assessed as reduction in [3H]cortisol production after 2 hrs by scintillation proximity assay; details: Adipose tissue
[17] = Tmax in po dosed Sprague-Dawley rat; type: ADME, organism-based; details: in vivo
[18] = Volume of distribution at steady state in cynomolgus monkey at 0.5 mg/kg, iv and 2 mg/kg, po; type: ADME, organism-based, Macaca fascicularis; details: in vivo, read-out: Vdss; procedure, shortened: as §1
Cynomolgus monkey = test: cells; details: Macaca fascicularis, Adipose tissue
[19] = Clearance in rat at 0.5 mg/kg, iv and 2 mg/kg, po; type: ADME, organism-based; details: in vivo; procedure, shortened: as §1
[20] = biological target: 11-beta-hydroxysteroid dehydrogenase 1 (Rattus norvegicus, UniProt P16232); test: Inhibition of rat 11beta-HSD1
Procedure, shortened: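 Biochemical assay using baculovirus-produced recombinant full-length rat 11β-HSD1 with NADPH as cofactor. Substrate is [3H]cortisone. The [3H]-cortisol formed is captured by anti-cortisol monoclonal antibody SPA beads and quantified by scintillation. IC50 is from dose-response curve fitting of at least duplicate samples.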

[21] = Fraction unbound in human serum by ultracentrifugation assay; type: ADME, cell-free
Procedure, shortened: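 Human protein binding was measured with separation by ultracentrifugation and reported as fraction unbound.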

Sequence of 11-beta-hydroxysteroid dehydrogenase 1 (Homo sapiens, UniProt P28845) (P28845 whole entry): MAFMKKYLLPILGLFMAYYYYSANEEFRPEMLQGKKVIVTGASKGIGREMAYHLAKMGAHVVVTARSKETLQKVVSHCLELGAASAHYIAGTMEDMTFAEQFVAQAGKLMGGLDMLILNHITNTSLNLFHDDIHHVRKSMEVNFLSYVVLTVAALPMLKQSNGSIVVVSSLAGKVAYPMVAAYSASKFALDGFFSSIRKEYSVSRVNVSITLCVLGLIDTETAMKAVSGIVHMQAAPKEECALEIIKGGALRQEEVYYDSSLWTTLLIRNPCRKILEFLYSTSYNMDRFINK
Sequence of 11-beta-hydroxysteroid dehydrogenase 1 (Rattus norvegicus, UniProt P16232) (P16232 whole entry): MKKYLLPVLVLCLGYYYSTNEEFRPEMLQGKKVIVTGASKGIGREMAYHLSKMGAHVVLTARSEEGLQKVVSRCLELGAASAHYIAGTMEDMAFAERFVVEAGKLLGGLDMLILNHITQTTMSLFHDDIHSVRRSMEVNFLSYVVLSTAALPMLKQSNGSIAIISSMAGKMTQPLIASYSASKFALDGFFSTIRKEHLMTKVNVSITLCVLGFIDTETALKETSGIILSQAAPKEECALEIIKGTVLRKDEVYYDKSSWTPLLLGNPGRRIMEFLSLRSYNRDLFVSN

| Compound | metabolised at 0.5 h [1] | IC50 (HeLa) | Activity [2] | metabolised at 0.5 h [3] | further results |
| --- | --- | --- | --- | --- | --- |
| C[C@@](O)(c1ccc(C(=O)N(C2CC2)[C@H]2CC[C@](C#N)(c3ccccn3)CC2)cc1)C(F)(F)F | 14% | > 10 µM | 7.6% | < 5% |  |
| C[C@@](O)(c1ccc(C(=O)N(C2CC2)[C@H]2CC[C@@](C#N)(c3ccccn3)CC2)cc1)C(F)(F)F | 95% | > 10 µM | 6.3% | 6.9% |  |
| C[C@](O)(c1ccc(C(=O)N(C2CC2)[C@H]2CC[C@H](c3cccnc3)CC2)cc1)C(F)(F)F |  | 2.5 µM | 2.2% | < 5% | IC50 [4]: 0.0017 µM |
| C[C@](O)(c1ccc(C(=O)N(C2CC2)[C@H]2CC[C@@H](c3cccnc3)CC2)cc1)C(F)(F)F |  | > 10 µM | 38% | 94% | IC50 [4]: 0.0016 µM |
| C[C@](O)(c1ccc(C(=O)N(C2CC2)[C@H]2CC[C@](C#N)(c3ccc(C#N)cc3)CC2)cc1)C(F)(F)F | < 5% | > 10 µM | < 5% | 6.8% |  |
| C[C@](O)(c1ccc(C(=O)N(C2CC2)[C@H]2CC[C@](C#N)(c3cccnc3)CC2)cc1)C(F)(F)F | 35% | > 10 µM | < 5% | < 5% |  |
| C[C@](O)(c1ccc(C(=O)N(C2CC2)[C@H]2CC[C@](O)(c3ccccc3)CC2)cc1)C(F)(F)F | < 5% | 5.1 µM | < 5% | < 5% |  |
| C[C@](O)(c1ccc(C(=O)N(C2CC2)[C@H]2CC[C@@](C)(O)CC2)cc1)C(F)(F)F | < 5% | > 10 µM | < 5% | < 5% |  |
| C[C@](O)(c1ccc(C(=O)N(C2CC2)[C@H]2CC[C@@H](c3ccc(C#N)cc3)CC2)cc1)C(F)(F)F |  | > 10 µM | 75% | 33% | IC50 [4]: 0.0049 µM |
| C[C@](O)(c1ccc(C(=O)N(C2CC2)[C@H]2CC[C@](O)(c3cccnc3)CC2)cc1)C(F)(F)F | < 5% | > 10 µM | < 5% | < 5% |  |
| C[C@](O)(c1ccc(C(=O)N(C2CC2)[C@H]2CC[C@H](c3ccccc3)CC2)cc1)C(F)(F)F |  | > 10 µM | 31% | < 5% |  |
| C[C@](O)(c1ccc(C(=O)N(C2CC2)[C@H]2CC[C@](O)(CC3CC3)CC2)cc1)C(F)(F)F | 43% | 2.8 µM | 5.9% | 10% |  |
| C[C@](O)(c1ccc(C(=O)N(C2CC2)[C@H]2CC[C@H](c3ccc(C#N)cc3)CC2)cc1)C(F)(F)F |  | 1.1 µM | 11% | < 5% | IC50 [4]: 0.00076 µM |
| CC(C)[C@]1(O)CC[C@@H](N(C(=O)c2ccc([C@](C)(O)C(F)(F)F)cc2)C2CC2)CC1 | 69% | > 10 µM | < 3.4% | 10% |  |
| C[C@](O)(c1ccc(C(=O)N(C2CC2)[C@H]2CC[C@@](O)(c3ccccc3)CC2)cc1)C(F)(F)F | > 95% | > 10 µM | < 5% | 15% |  |
| C[C@](O)(c1ccc(C(=O)N(C2CC2)[C@H]2CC[C@](O)(c3ccccn3)CC2)cc1)C(F)(F)F | < 5% | > 10 µM | 6.1% | < 5% |  |
| C[C@](O)(c1ccc(C(=O)N(C2CC2)[C@H]2CC[C@](C#N)(c3ccccc3)CC2)cc1)C(F)(F)F | 6% | > 10 µM | < 5% | < 5% |  |
| C[C@](O)(c1ccc(C(=O)N(C2CC2)[C@H]2CC[C@](C#N)(C3CC3)CC2)cc1)C(F)(F)F | < 10% | > 10 µM | < 5% | < 10% | clearance [5]: 1.55 mL/min/kg; AUC [6]: 1000 ng·h/mL; bioavailability [7]: 40%; clearance [8]: 3.17 mL/min/kg; bioavailability [9]: 5%; AUC [10]: 4100 ng·h/mL; Vd [11]: 1.9 L/kg; Vd [12]: 2.2 L/kg |
| C[C@](O)(c1ccc(C(=O)N(C2CC2)[C@H]2CC[C@](O)(C3CC3)CC2)cc1)C(F)(F)F | 7.4% | > 10 µM | < 5% | < 5% | bioavailability [13]: 43%; clearance [14]: 1.83 mL/min/kg; AUC [6]: 4700 ng·h/mL; bioavailability [15]: 76%; Vd [16]: 2.7 L/kg; ED50 (Rattus norvegicus): 10 mg/kg; Tmax [17]: 2 h; Vd [18]: 1.5 L/kg; IC50 (Cynomolgus monkey): 0.64 µM; AUC [10]: 8900 ng·h/mL; clearance [19]: 4 mL/min/kg; IC50 [20]: 0.244 µM; fraction unbound [21]: 0.12 |
